Reference: ChEMBL document CHEMBL4385624, “l-Type amino acid transporter 1 activity of 1,2,3-triazolyl analogs of l-histidine and l-tryptophan” (Bioorg Med Chem Lett, 2019)

Experiments:
Format in all cases: cell-based
[1] = molecular target: T1, Large neutral amino acids transporter small subunit 1 (Homo sapiens, UniProt Q01650); assay: Cis-inhibition of human LAT1 expressed in TREx HEK293 cells assessed as inhibition of [3H]-gabapentin uptake preincubated for 3 mins at 37 degC followed by washing with choline buffer and measured after 3 hrs by scintillation counting analysis
Method in brief: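 Inducible hLAT1 HEK cells in 24-well poly-D plates, pH 7.4. Cells were exposed to [³H]-gabapentin (6 nM) plus test compound at 0.1–500 μM. […] Run at least in triplicate.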

[2] = molecular target: T1, Large neutral amino acids transporter small subunit 1; assay: Trans-stimulation of human LAT1 expressed in TREx HEK293 cells assessed as induction of [3H]-gabapentin efflux at 200 uM after 3 mins by scintillation counting analysis relative to L-phenylalanine
Method in brief: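 [³H]-gabapentin-preloaded HEK-hLAT1 cells (inducible) were treated with compound at 200 μM. Efflux rate was taken at 3 min and expressed as % of the rate induced by L-phenylalanine, averaged over seven experiments. At least triplicate, 24-well poly-D plates.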

[3] = molecular target: T1, Large neutral amino acids transporter small subunit 1; assay: Cis-inhibition of human LAT1 expressed in TREx HEK293 cells at 200 uM assessed as inhibition of [3H]-gabapentin uptake preincubated for 3 mins at 37 degC followed by washing with choline buffer and measured after 3 hrs by scintillation counting analysis relative to BCH
[4] = molecular target: T1, Large neutral amino acids transporter small subunit 1; assay: Trans-stimulation of human LAT1 expressed in TREx HEK293 cells assessed as induction of [3H]-gabapentin efflux at 200 uM after 3 mins by scintillation counting analysis
Method in brief: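 HEK cells with inducible hLAT1 were preloaded with [³H]-gabapentin, then exposed to test compound at 200 μM. Efflux rate (fmol/min) was calculated 3 min after compound addition. Data from at least triplicate wells in 24-well poly-D plates.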

T1 sequence (Q01650 whole entry): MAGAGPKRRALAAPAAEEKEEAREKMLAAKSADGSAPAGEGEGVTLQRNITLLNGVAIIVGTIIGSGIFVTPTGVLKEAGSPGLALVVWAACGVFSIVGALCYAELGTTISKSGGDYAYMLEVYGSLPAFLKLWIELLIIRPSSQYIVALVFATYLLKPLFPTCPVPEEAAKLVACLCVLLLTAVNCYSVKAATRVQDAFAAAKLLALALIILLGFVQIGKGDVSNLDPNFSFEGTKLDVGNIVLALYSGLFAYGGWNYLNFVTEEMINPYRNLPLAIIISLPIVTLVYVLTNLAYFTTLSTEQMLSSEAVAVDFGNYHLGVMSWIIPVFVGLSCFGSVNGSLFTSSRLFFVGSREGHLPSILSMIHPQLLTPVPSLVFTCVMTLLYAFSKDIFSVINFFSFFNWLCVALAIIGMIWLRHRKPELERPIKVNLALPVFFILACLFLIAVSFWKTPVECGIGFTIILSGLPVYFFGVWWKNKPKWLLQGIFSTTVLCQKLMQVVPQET

Compound: N[C@@H](Cn1ccnn1)C(=O)O
- IC50 [1]: 160 µM
- Activity [2]: 82%
- inhibition [3]: 58%

Compound: N[C@@H](Cc1c[nH]cn1)C(=O)O [HISTIDINE]
- IC50 [1]: 110 µM

Compound: N[C@@H](Cn1cc(CO)nn1)C(=O)O
- IC50 [1]: > 1000 µM
- Activity [2]: 57%
- inhibition [3]: 14%

Compound: N[C@@H](Cn1nnc2ccccc21)C(=O)O
- IC50 [1]: 340 µM
- Activity [2]: 100%
- inhibition [3]: 59%

Compound: N[C@@H](Cc1cn(Cc2ccccc2)nn1)C(=O)O
- Activity [2]: 43%

Compound: N[C@@H](Cn1cc(Cc2ccccc2)nn1)C(=O)O
- Activity [2]: 49%
- inhibition [3]: -6%

Compound: N[C@@H](Cc1ccccc1)C(=O)O
- Activity [4]: 2.7 fmol/min

Compound: Cc1cn(C[C@H](N)C(=O)O)nn1
- IC50 [1]: 440 µM
- Activity [2]: 70%
- inhibition [3]: 38%

Compound: Cn1cc(C[C@H](N)C(=O)O)nn1
- IC50 [1]: > 1000 µM
- Activity [2]: 63%
- inhibition [3]: 20%

Compound: N[C@@H](Cn1cc(-c2ccccc2)nn1)C(=O)O
- IC50 [1]: > 1000 µM
- Activity [2]: 37%
- inhibition [3]: 13%
